For orientation: EC50 means the concentration needed to bring the measured effect to its halfway point.

The values that follow come from ChEMBL document CHEMBL4616611, “Synthesis and biological evaluation of FICZ analogues as agonists of aryl hydrocarbon receptor” (Bioorg Med Chem Lett, 2020).

Data set [1] concerns the target T1, CYP1A1 (Homo sapiens, UniProt P35869).
T1 sequence (P35869 whole entry): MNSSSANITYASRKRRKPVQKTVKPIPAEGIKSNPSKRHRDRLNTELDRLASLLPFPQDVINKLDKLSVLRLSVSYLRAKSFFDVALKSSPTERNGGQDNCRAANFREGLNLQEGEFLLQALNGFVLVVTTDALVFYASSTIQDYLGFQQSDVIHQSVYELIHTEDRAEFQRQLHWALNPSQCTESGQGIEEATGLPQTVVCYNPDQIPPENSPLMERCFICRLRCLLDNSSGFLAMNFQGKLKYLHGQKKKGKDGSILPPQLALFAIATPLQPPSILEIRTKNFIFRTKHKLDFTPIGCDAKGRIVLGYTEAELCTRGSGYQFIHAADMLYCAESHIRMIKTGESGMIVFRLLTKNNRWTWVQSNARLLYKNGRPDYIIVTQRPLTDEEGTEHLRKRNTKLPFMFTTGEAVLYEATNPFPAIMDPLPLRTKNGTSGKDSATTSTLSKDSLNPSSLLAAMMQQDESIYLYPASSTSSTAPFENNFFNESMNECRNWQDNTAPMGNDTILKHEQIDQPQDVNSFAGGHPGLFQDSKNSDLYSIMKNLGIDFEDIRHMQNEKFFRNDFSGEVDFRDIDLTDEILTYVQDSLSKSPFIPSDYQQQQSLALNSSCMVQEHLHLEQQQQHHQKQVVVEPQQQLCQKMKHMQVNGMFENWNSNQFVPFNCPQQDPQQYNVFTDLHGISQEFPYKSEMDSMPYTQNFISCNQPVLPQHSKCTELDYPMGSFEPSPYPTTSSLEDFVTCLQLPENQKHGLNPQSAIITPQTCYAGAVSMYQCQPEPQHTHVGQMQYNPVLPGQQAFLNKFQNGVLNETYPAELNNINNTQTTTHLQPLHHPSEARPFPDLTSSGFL
Briefly: Agonist activity at AhR in human HepG2 cells assessed as induction of CYP1A1 activity at 3.2 nM using 7-ethoxyresorufin as substrate after 24 hrs by ethoxyresorufin-O-deethylase assay relative to DMSO. The format is cell-based. The conditions noted are these: probe 7-ethoxyresorufin, read-out: FC. The method, boiled down:
(§1)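 EROD read-out of CYP1A1 activity in HepG cells treated for 24 h with compound or vehicle (DMSO) at 0.13 nM, 3.2 nM and 80 nM. Activity is reported as fold induction over the DMSO-treated cells.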

Data set [2] concerns the target T1, CYP1A1. The experiment in a line: Agonist activity at AhR in human HepG2 cells assessed as induction of CYP1A1 activity at 80 nM using 7-ethoxyresorufin as substrate after 24 hrs by ethoxyresorufin-O-deethylase assay relative to DMSO. The data set is classed as cell-based. The conditions noted are these: probe 7-ethoxyresorufin, read-out: FC. The method, boiled down:
as §1

In data set [3] the target is T1, CYP1A1. Briefly: Agonist activity at AhR in human HepG2 cells assessed as induction of CYP1A1 activity at 0.13 nM using 7-ethoxyresorufin as substrate after 24 hrs by ethoxyresorufin-O-deethylase assay relative to DMSO. The format is cell-based. Conditions: probe 7-ethoxyresorufin, read-out: FC. The method, boiled down: as §1
Data set [4] has as its system HepG2. The experiment in a line: Effect on AhR mRNA expression in human HepG2 cells assessed as 100 nM after 6 hrs by q-RT-PCR analysis. The format is functional, cell-based. The gist of the method: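 HepG2 cells were treated at 100 nM for 6 h. AhR and CYP1A1 mRNA levels were then quantified by qRT-PCR, normalized to GAPDH.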
The target in data set [5] is T2, Aryl hydrocarbon receptor (Homo sapiens, UniProt P35869).
T2 sequence (P35869 whole entry): T1 sequence (P35869 whole entry)
The experiment in a line: Agonist activity at AhR in human HepG2 cells assessed as induction of CYP1A1 expression after 24 hrs by ethoxyresorufin-O-deethylase assay. The data set is classed as cell-based. The conditions noted are these: for Activity: human, hepg2, 24 h. The gist of the method:
(§2)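 Full dose-response in the EROD assay. HepG2 cells were treated for 24 h across a concentration series, with FICZ as the reference agonist. CYP1A1 induction was read out and EC50 values were derived from the curves.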

Data set [6] concerns the target T2, Aryl hydrocarbon receptor. Briefly: Potency index, ratio of FICZ EC50 to test compound EC50 for agonist activity at AhR in human HepG2 cells assessed as increase in CYP1A1 expression after 24 hrs by ethoxyresorufin-O-deethylase assay. The conditions noted are these: hepg2, 24 h. The data set is classed as cell-based.
The target of data set [7] is T2, Aryl hydrocarbon receptor. Briefly: Agonist activity at AhR in human HepG2 cells assessed as induction of CYP1A1 expression at <30 pM after 24 hrs by ethoxyresorufin-O-deethylase assay. Conditions: hepg2, 24 h. The data set is classed as cell-based. The gist of the method: as §2
The target of data set [8] is T2, Aryl hydrocarbon receptor. The experiment in a line: Agonist activity at AhR in human HepG2 cells assessed as increase in CYP1A1 protein expression at 3 to 10 nM after 24 hrs by Western blot analysis. The data set is classed as cell-based. The conditions noted are these: hepg2, 24 h. The gist of the method:
(§3)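 HepG2 cells were exposed to a dose series for 24 h. CYP1A1 protein levels were then assessed by Western blotting.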
Background: A western blot detects proteins with antibodies after separation by electrophoresis.

For data set [9], the target named is T2, Aryl hydrocarbon receptor. Briefly: Agonist activity at AhR in human HepG2 cells assessed as increase in CYP1A1 protein expression after 24 hrs by Western blot analysis. The data set is classed as cell-based. Conditions: hepg2, 24 h. The method, boiled down: as §3
In data set [10] the target is T2, Aryl hydrocarbon receptor. The experiment in a line: Agonist activity at AhR in human HepG2 cells assessed as increase in CYP1A1 protein expression at 300 nM after 24 hrs by Western blot analysis. The data set is classed as cell-based. Conditions: hepg2, 24 h, 0.3 µM. The gist of the method: as §3
For data set [11], the target named is T1, CYP1A1. Briefly: Agonist activity at AhR in human HepG2 cells assessed as induction of CYP1A1 activity at 0.13 nM using 7-ethoxyresorufin as substrate after 24 hrs by ethoxyresorufin-O-deethylase assay relative to 3-phenylbenzo[f]chromen-1-one. Conditions: probe 7-ethoxyresorufin, read-out: FC. The data set is classed as cell-based.
In data set [12] the target is T1, CYP1A1. The experiment in a line: Agonist activity at AhR in human HepG2 cells assessed as induction of CYP1A1 activity at 3.2 nM using 7-ethoxyresorufin as substrate after 24 hrs by ethoxyresorufin-O-deethylase assay relative to 3-phenylbenzo[f]chromen-1-one. The format is cell-based. The conditions noted are these: probe 7-ethoxyresorufin, read-out: FC.

The source made the active and inactive calls. The calls are words filed in the database; no cut-off is given here.

With `OCc1c2c(cc3c4ccccc4n(CC4CC4)c13)[nH]c1ccccc12`, the fold induction at 24 h, 0.0032 µM in data set [1] came to 0.5. For the same compound, the fold induction at 24 h, 0.08 µM in data set [2] worked out at 2.6. In addition, the fold induction at 24 h, 0.00013 µM in data set [3] came out at 0.3.

On to `Cn1c2ccccc2c2cc3[nH]c4ccccc4c3c(C=O)c21`, for which the result in data set [4] was inactive. Also, in data set [1], the fold induction at 24 h, 0.0032 µM stood at 88.9. In data set [2], the fold induction at 24 h, 0.08 µM stood at 82.4. For the same compound, the EC50 in data set [5] was 0.26 nM. Further, the Activity result in data set [5] is reported as “Dose-dependent effect”; in [7], “Active”; in data set [8], “Active”; in [9], “Dose-dependent effect”. Besides, the “Ratio EC50” value in [6] is given as 8. Moreover, the fold induction at 24 h, 0.00013 µM in data set [3] amounted to 27.3.

With `O=Cc1c2[nH]c3ccccc3c2cc2[nH]c3ccccc3c12`, the Activity result in [5] is listed as “Dose-dependent effect”.

For the compound `Cn1c2ccccc2c2cc3c(c(C=O)c21)c1ccccc1n3Cc1ccccc1`, in [1], the fold induction at 24 h, 0.0032 µM is 4.2. Further, in data set [2], the fold induction at 24 h, 0.08 µM was found to be 27.5. In data set [3], the fold induction at 24 h, 0.00013 µM came out at 1.

With `OCc1c2c(cc3c4ccccc4n(Cc4ccccc4)c13)[nH]c1ccccc12`, the fold induction at 24 h, 0.0032 µM in data set [1] came to 0.7. In addition, the fold induction at 24 h, 0.08 µM in [2] is 3.6. For the same compound, the fold induction at 24 h, 0.00013 µM in [3] came to 0.4.

In the case of `O=c1cc(-c2ccccc2)oc2ccc3ccccc3c12` [BETA-NAPHTHOFLAVONE], the fold induction at 24 h, 0.0032 µM in [1] is 1.1. For the same compound, in data set [2], the fold induction at 24 h, 0.08 µM was 11.2. In addition, the fold induction at 24 h, 0.00013 µM in [3] worked out at 0.8. In data set [10], the outcome was Active.

With `Cn1c2ccccc2c2c(C=O)c3c(cc21)c1ccccc1n3C`, the fold induction at 24 h, 0.0032 µM in data set [1] was 3.4. The fold induction at 24 h, 0.08 µM in data set [2] came out at 39.4. The fold induction at 24 h, 0.00013 µM in [3] was found to be 1.6.

With `Cn1c2ccccc2c2cc3[nH]c4ccccc4c3c(CO)c21`, in data set [1], the fold induction at 24 h, 0.0032 µM came to 26.7. Moreover, the fold induction at 24 h, 0.08 µM in [2] amounted to 62.6. For the same compound, the fold induction at 24 h, 0.00013 µM in data set [3] turned out to be 5.3.

For the compound `CCn1c2ccccc2c2c(C=O)c3c(cc21)c1ccccc1n3C`, the fold induction at 24 h, 0.0032 µM in [1] came to 4.5. For the same compound, the fold induction at 24 h, 0.08 µM in data set [2] stood at 25.1. The fold induction at 24 h, 0.00013 µM in [3] was found to be 1.4.

Take `CCCn1c2ccccc2c2cc3[nH]c4ccccc4c3c(CO)c21`: in [1], the fold induction at 24 h, 0.0032 µM was 0.5. Moreover, the fold induction at 24 h, 0.08 µM in [2] was 3.4. The fold induction at 24 h, 0.00013 µM in data set [3] turned out to be 0.4.

For the compound `OCc1c2[nH]c3ccccc3c2cc2[nH]c3ccccc3c12`, the fold induction at 24 h, 0.0032 µM was 13.4 in data set [1] and 12 in data set [12]. For the same compound, in data set [2], the fold induction at 24 h, 0.08 µM was determined as 59.2. Further, the fold induction at 24 h, 0.00013 µM in [11] is 5; in [3], 3.8.

For the compound `CCCn1c2ccccc2c2c(C=O)c3c(cc21)c1ccccc1n3C`, the fold induction at 24 h, 0.0032 µM in data set [1] stood at 1.9. For the same compound, the fold induction at 24 h, 0.08 µM in data set [2] came out at 8.9. For the same compound, the fold induction at 24 h, 0.00013 µM in data set [3] is 1.3.

Take `CCn1c2ccccc2c2cc3[nH]c4ccccc4c3c(CO)c21`: the fold induction at 24 h, 0.0032 µM in [1] was determined as 3.5. Further, the fold induction at 24 h, 0.08 µM in data set [2] was determined as 31.8. Besides, the fold induction at 24 h, 0.00013 µM in data set [3] stood at 1.4.
